Laboratory results: ChEMBL document CHEMBL2086296, “Synthesis of novel quinoline-2-one based chalcones of potential anti-tumor activity” (Eur J Med Chem, 2012)

Experiments:
EKVX = assay: Cytotoxicity against human EKVX cells after 24 hrs by SRB assay; type: functional
Method in brief: (§1)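 NCI 60-line screen. Cells in RPMI 1640 with 5% FBS and 2 mM L-glutamine, seeded at 5,000–40,000 cells/well by doubling time, then incubated 24 h at 37 °C, 5% CO2 before dosing. Time-zero plates fixed with TCA at drug addition. DMSO stocks diluted in medium with gentamicin to five concentrations, […]. Protein read by SRB staining. GI50, TGI and LC50 derived relative to control and time-zero.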

NCI-H226 = assay: Cytotoxicity against human NCI-H226 cells after 24 hrs by SRB assay; type: functional; settings: NCI-H226, 24 h; method in brief: as §1
HOP-92 [1] = assay: (§2) Cytotoxicity against human HOP92 cells after 24 hrs by SRB assay; type: functional; settings: HOP-92, 24 h; method in brief: as §1
COLO 205 = assay: Cytotoxicity against human COLO205 cells after 24 hrs by SRB assay; type: functional; settings: COLO 205, 24 h; method in brief: as §1
HCC 2998 = assay: Cytotoxicity against human HCC2998 cells after 24 hrs by SRB assay; type: functional; settings: HCC 2998, 24 h; method in brief: as §1
SF-295 = assay: Cytotoxicity against human SF295 cells after 24 hrs by SRB assay; type: functional; settings: SF-295, 24 h; method in brief: as §1
SNB-19 = assay: Cytotoxicity against human SNB19 cells after 24 hrs by SRB assay; type: functional; settings: SNB-19, 24 h
Method in brief: (§3)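 NCI 60-cell screen. Cells are grown in RPMI 1640 with 5% FBS and 2 mM L-glutamine and seeded at 5,000–40,000 cells/well according to doubling time. They are preincubated 24 h at 37 °C in 5% CO2, and Tz plates are TCA-fixed at drug addition. Drug stock is in DMSO, diluted in medium with gentamicin, and tested at five concentrations (100, 10, 1.0, 0.1, […]). Protein is read by SRB staining. GI50, TGI and LC50 are derived relative to time-zero and control wells.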

Malme-3M [2] = assay: (§4) Cytotoxicity against human MALME-3M cells after 24 hrs by SRB assay; type: functional; method in brief: as §1
MDA-MB-435 = assay: Cytotoxicity against human MDA-MB-435 cells after 24 hrs by SRB assay; type: functional; settings: MDA-MB-435, 24 h; method in brief: as §1
UACC-257 = assay: Cytotoxicity against human UACC257 cells after 24 hrs by SRB assay; type: functional; settings: UACC-257, 24 h; method in brief: as §3
SK-MEL-28 [3] = assay: (§5) Cytotoxicity against human SK-MEL-28 cells after 24 hrs by SRB assay; type: functional; settings: SK-MEL-28, 24 h; method in brief: as §1
IGROV-1 [4] = assay: (§6) Cytotoxicity against human IGROV1 cells after 24 hrs by SRB assay; type: functional; settings: IGROV-1, 24 h; method in brief: as §1
ACHN = assay: Cytotoxicity against human ACHN cells after 24 hrs by SRB assay; type: functional; method in brief: as §1
CAKI-1 = assay: Cytotoxicity against human CAKI-1 cells after 24 hrs by SRB assay; type: functional; settings: CAKI-1, 24 h; method in brief: as §1
UO-31 [5] = assay: (§7) Cytotoxicity against human UO31 cells after 24 hrs by SRB assay; type: functional; settings: UO-31, 24 h; method in brief: as §3
DU-145 = assay: Cytotoxicity against human DU145 cells after 24 hrs by SRB assay; type: functional; settings: DU-145, 24 h; method in brief: as §1
BT-549 = assay: Cytotoxicity against human BT549 cells after 24 hrs by SRB assay; type: functional; settings: BT-549, 24 h; method in brief: as §1
[6] = (§8) Cytotoxicity against human Hs 578T cells after 24 hrs by SRB assay; type: functional; method in brief: as §1
RPMI-8226 = assay: Cytotoxicity against human RPMI8226 cells after 24 hrs by SRB assay; type: cell-based; settings: rpmi-8226, 24 h
Method in brief: (§9)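 NCI 60-cell screen. Cells grown in RPMI 1640 with 5% FBS and 2 mM L-glutamine, seeded at 5,000–40,000 cells/well, preincubated 24 h at 37 °C in 5% CO2. Drug stock in DMSO, diluted in medium with gentamicin; five final concentrations, 100, 10, 1.0, 0.1 and […]. Time-zero plates were TCA-fixed. Protein read by SRB staining; GI50, TGI and LC50 taken relative to time-zero.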

CCRF-CEM = assay: Cytotoxicity against human CCRF-CEM cells after 24 hrs by SRB assay; type: cell-based; method in brief: as §9
HL-60 = assay: Cytotoxicity against human HL60 cells after 24 hrs by SRB assay; type: cell-based; settings: hl-60, 24 h; method in brief: as §9
HOP-62 = assay: Cytotoxicity against human HOP62 cells after 24 hrs by SRB assay; type: cell-based; settings: hop-62, 24 h; method in brief: as §9
HOP-92 [7] = assay: as §2; type: cell-based; settings: hop-92, 24 h; method in brief: as §9
NCI-H322M = assay: Cytotoxicity against human NCI-H322M cells after 24 hrs by SRB assay; type: cell-based; method in brief: as §9
HCT-116 = assay: Cytotoxicity against human HCT116 cells after 24 hrs by SRB assay; type: cell-based; settings: hct-116, 24 h; method in brief: as §9
SW-620 = assay: Cytotoxicity against human SW620 cells after 24 hrs by SRB assay; type: cell-based; settings: sw-620, 24 h
Method in brief: (§10)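 NCI 60-cell-line screen: cells grown in RPMI 1640 with 5% FBS and 2 mM L-glutamine, seeded at 5,000–40,000 cells/well by doubling time, and preincubated 24 h at 37 °C in 5% CO2. Time-zero plates were TCA-fixed. DMSO stocks were diluted in medium with gentamicin to five concentrations (100, 10, 1.0, 0.1, […]). Protein was read by SRB, and GI50, TGI and LC50 were derived against time-zero.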

Malme-3M [8] = assay: as §4; type: cell-based; method in brief: as §9
SK-MEL-2 = assay: Cytotoxicity against human SK-MEL-2 cells after 24 hrs by SRB assay; type: cell-based; settings: sk-mel-2, 24 h; method in brief: as §9
M14 = assay: Cytotoxicity against human M14 cells after 24 hrs by SRB assay; type: cell-based; settings: m14, 24 h; method in brief: as §9
SK-MEL-28 [9] = assay: as §5; type: cell-based; settings: sk-mel-28, 24 h; method in brief: as §9
IGROV-1 [10] = assay: as §6; type: cell-based; settings: igrov-1, 24 h; method in brief: as §9
OVCAR-3 = assay: Cytotoxicity against human OVCAR3 cells after 24 hrs by SRB assay; type: cell-based; settings: ovcar-3, 24 h; method in brief: as §9
OVCAR-5 = assay: Cytotoxicity against human OVCAR5 cells after 24 hrs by SRB assay; type: cell-based; settings: ovcar-5, 24 h; method in brief: as §9
TK-10 = assay: Cytotoxicity against human TK10 cells after 24 hrs by SRB assay; type: cell-based; settings: tk-10, 24 h; method in brief: as §10
UO-31 [11] = assay: as §7; type: cell-based; settings: uo-31, 24 h; method in brief: as §10
MDA-MB-231 = assay: Cytotoxicity against human MDA-MB-231 cells after 24 hrs by SRB assay; type: cell-based; settings: mda-mb-231, 24 h; method in brief: as §9
T47D = assay: Cytotoxicity against human T47D cells after 24 hrs by SRB assay; type: cell-based; method in brief: as §10
[12] = as §8; type: cell-based; method in brief: as §9

## O=C(/C=C/c1cc2ccccc2[nH]c1=O)c1ccc(O)cc1
EKVX
  GI50: 13.4 µM
  TGI: 27.2 µM
NCI-H226
  GI50: 3.29 µM
  TGI: 10.9 µM
HOP-92 [1]
  GI50: 3.26 µM
  TGI: 23.2 µM
COLO 205
  GI50: 4.05 µM
  TGI: 19.7 µM
HCC 2998
  GI50: 4.13 µM
  TGI: 22.3 µM
SF-295
  GI50: 7.04 µM
  TGI: 44 µM
SNB-19
  GI50: 4.59 µM
  TGI: 18 µM
Malme-3M [2]
  GI50: 10.4 µM
  TGI: 33.6 µM
MDA-MB-435
  GI50: 2940 nM
  TGI: 16.8 µM
UACC-257
  GI50: 3.87 µM
  TGI: 16 µM
SK-MEL-28 [3]
  GI50: 5.11 µM
  TGI: 19.5 µM
IGROV-1 [4]
  GI50: 4.35 µM
  TGI: 45.1 µM
ACHN
  GI50: 2670 nM
  TGI: 8.86 µM
CAKI-1
  GI50: 4.71 µM
  TGI: > 100 µM
UO-31 [5]
  GI50: 4.38 µM
  TGI: 26.6 µM
DU-145
  GI50: 4.02 µM
  TGI: 14.3 µM
BT-549
  GI50: 1950 nM
  TGI: 5.35 µM
[6]
  GI50: 6.15 µM
  TGI: > 100 µM
RPMI-8226
  LC50: > 100 µM
CCRF-CEM
  LC50: > 100 µM
HL-60
  LC50: > 100 µM
HOP-62
  LC50: 85.2 µM
HOP-92 [7]
  LC50: > 100 µM
NCI-H322M
  LC50: 55.5 µM
HCT-116
  LC50: 9.91 µM
SW-620
  LC50: > 100 µM
Malme-3M [8]
  LC50: > 100 µM
SK-MEL-2
  LC50: 48.3 µM
M14
  LC50: > 100 µM
SK-MEL-28 [9]
  LC50: 66.3 µM
IGROV-1 [10]
  LC50: > 100 µM
OVCAR-3
  LC50: 35 µM
OVCAR-5
  LC50: 44.4 µM
TK-10
  LC50: 34.6 µM
UO-31 [11]
  LC50: > 100 µM
MDA-MB-231
  LC50: > 100 µM
T47D
  LC50: 79.6 µM
[12]
  LC50: > 100 µM
